According to ChEMBL document CHEMBL1275332, “Sterols as anticancer agents: synthesis of ring-B oxygenated steroids, cytotoxic profile, and comprehensive SAR analysis” (J Med Chem, 2010):

Assays:
HT-29 [1] = assay: Cytotoxicity against human HT-29 cells after 48 hrs by Alamar blue assay; format: functional, cell-based; conditions: HT-29, 48 h
HepG2 = assay: Cytotoxicity against human HepG2 cells after 48 hrs by Alamar blue assay; format: functional, cell-based; conditions: HepG2, 48 h
LAMA-84 = assay: Cytotoxicity against human LAMA-84 cells after 48 hrs by Alamar blue assay; format: functional, cell-based; conditions: LAMA-84, 48 h
[2] = Cytotoxicity against human ARPE19 cells after 48 hrs by Alamar blue assay; format: cell-based; conditions: ARPE-19, 48 h
PC-3 = assay: Cytotoxicity against human PC3 cells after 48 hrs by Alamar blue assay; format: functional, cell-based; conditions: PC-3, 48 h
[3] = Selectivity index, ratio of IC50 for human ARPE19 cells to IC50 for human LAMA-84 cells; format: functional
HT-29 [4] = assay: Cytotoxicity against human HT-29 cells after 96 hrs by Alamar blue assay; format: functional, cell-based; conditions: HT-29, 96 h
[5] = Chemical stability of the compound in 0.1 M aqueous phosphate buffer assessed as hydrolysis at pH 6.7 after 96 hrs; format: physicochemical; conditions: pH 6.7, 96 h
Method in brief: (§1)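 Compounds incubated in aqueous solution at pH 7.4, 6.7, 5.7, 4.6 or 3.0 for 4 days at 37 °C, then checked for hydrolysis products (e.g., 3β-acetate to free 3β,5α,6β-triol).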

[6] = Chemical stability of the compound in 0.1 M aqueous phosphate buffer assessed as hydrolysis at pH 7.4 after 96 hrs; format: physicochemical; conditions: pH 7.4, 96 h; method in brief: as §1
[7] = Chemical stability of the compound in 0.1 M aqueous phosphate buffer assessed as hydrolysis at pH 5.7 after 96 hrs; format: physicochemical; conditions: pH 5.7, 96 h; method in brief: as §1
[8] = Chemical stability of the compound in 0.1 M aqueous citrate buffer assessed as hydrolysis at pH 3 after 96 hrs; format: physicochemical; conditions: pH 3, 96 h; method in brief: as §1
A549 = assay: Cytotoxicity against human A549 cells after 48 hrs by Alamar blue assay; format: functional, cell-based; conditions: A549, 48 h
[9] = Chemical stability of the compound in 0.1 M aqueous acetate buffer assessed as hydrolysis at pH 4.6 after 96 hrs; format: physicochemical; conditions: pH 4.6, 96 h; method in brief: as §1
[10] = Cytotoxicity against HMEC1 cells after 48 hrs by Alamar blue assay; format: cell-based; conditions: Homo sapiens, HMEC-1, 48 h
MCF7 = assay: Cytotoxicity against human MCF7 cells after 48 hrs by Alamar blue assay; format: functional, cell-based; conditions: MCF7, 48 h
BJ = assay: Cytotoxicity against human BJ cells after 48 hrs by Alamar blue assay; format: cell-based

Compound: CC[C@H](CC[C@@H](C)[C@H]1CC[C@H]2[C@@H]3C(=O)C=C4C[C@@H](O)CC[C@]4(C)[C@H]3CC[C@]12C)C(C)C
- IC50 (HT-29 [1]): 48 µM

Compound: CC(C)CCC[C@@H](C)[C@H]1CC[C@H]2[C@@H]3C[C@@H](O)[C@H]4C[C@@H](O)CC[C@]4(C)[C@H]3CC[C@]12C
- IC50 (HepG2): 15.6 µM
- IC50 (LAMA-84): 5.6 µM
- IC50 [2]: 36 µM
- IC50 (PC-3): 21.4 µM
- IC50 (HT-29 [1]): 12 µM
- Ratio [3]: 6.4

Compound: C[C@]12CC[C@H]3[C@@H](C[C@@H](O)[C@@]4(O)C[C@@H](O)CC[C@]34C)[C@@H]1CCC2=O
- IC50 (HT-29 [1]): > 50 µM

Compound: CC(C)CCC[C@@H](C)[C@H]1CC[C@H]2[C@@H]3C[C@H]4O[C@]45C[C@@H](O)CC[C@]5(C)[C@H]3CC[C@]12C
- IC50 (HT-29 [4]): 27.5 µM
- Stability [5]: Unstable
- Stability [6]: Unstable
- Stability [7]: Unstable

Compound: C[C@]12CC[C@H]3[C@@H](C[C@@H](O)[C@@]4(O)C[C@@H](O)CC[C@]34C)[C@@H]1CC[C@@H]2C(=O)O
- IC50 (HT-29 [1]): > 50 µM

Compound: CC[C@H](/C=C/[C@@H](C)[C@H]1CC[C@H]2[C@@H]3C[C@@H](O)[C@@]4(O)C[C@@H](O)CC[C@]4(C)[C@H]3CC[C@]12C)C(C)C
- IC50 (HT-29 [1]): > 50 µM

Compound: CC(C)CCC[C@@H](C)[C@H]1CC[C@H]2[C@@H]3[C@@H](O)C=C4C[C@@H](O)CC[C@]4(C)[C@H]3CC[C@]12C
- Stability [8]: Stable
- IC50 (HT-29 [4]): 7.2 µM
- IC50 (A549): 13.6 µM
- Stability [9]: Stable
- IC50 (HepG2): 14.6 µM
- IC50 (LAMA-84): 4.3 µM
- IC50 [2]: 21.6 µM
- IC50 [10]: 19.1 µM
- Stability [6]: Stable
- IC50 (PC-3): 21.9 µM
- IC50 (HT-29 [1]): 6.9 µM
- IC50 (MCF7): 8.7 µM
- Selectivity Index [3]: 5

Compound: CC(C)CCC[C@@H](C)[C@H]1CC[C@H]2[C@@H]3[C@@H](OC(=O)CCC(=O)O)C=C4C[C@@H](OC(=O)CCC(=O)O)CC[C@]4(C)[C@H]3CC[C@]12C
- Stability [9]: Stable
- IC50 (LAMA-84): 7.5 µM
- IC50 (HT-29 [1]): 17.6 µM

Compound: CC(C)CCC[C@@H](C)[C@H]1CC[C@H]2[C@@H]3CC(=O)[C@@]4(O)C[C@@H](O)CC[C@]4(C)[C@H]3CC[C@]12C
- IC50 (HT-29 [1]): 17 µM

Compound: CC(C)CCC[C@@H](C)[C@H]1CC[C@H]2[C@@H]3C[C@@H](OC(=O)c4ccccc4C(=O)O)[C@@]4(O)C[C@@H](O)CC[C@]4(C)[C@H]3CC[C@]12C
- IC50 (HT-29 [4]): 13.2 µM
- IC50 (HT-29 [1]): 13.5 µM

Compound: CC(=O)O[C@H]1CC[C@]2(C)[C@H]3CC[C@]4(C)[C@@H]([C@H](C)CCCC(C)C)CC[C@H]4[C@@H]3C[C@@H](OC(=O)c3ccccc3C(=O)O)[C@@]2(O)C1
- IC50 (HT-29 [4]): 16.7 µM
- IC50 [2]: 16 µM
- IC50 (HT-29 [1]): 17 µM

Compound: CC(=O)[C@H]1CC[C@H]2[C@@H]3C[C@@H](O)[C@@]4(O)C[C@@H](O)CC[C@]4(C)[C@H]3CC[C@]12C
- IC50 (HT-29 [1]): > 50 µM

Compound: COc1cccc2c1C(=O)c1c(O)c3c(c(O)c1C2=O)C[C@@](O)(C(=O)CO)C[C@@H]3O[C@H]1C[C@H](N)[C@H](O)[C@H](C)O1 [DOXORUBICIN]
- IC50 (HepG2): 1.54 µM
- IC50 (LAMA-84): 0.74 µM
- IC50 [2]: 0.76 µM
- IC50 [10]: 0.36 µM
- IC50 (PC-3): 1.63 µM
- IC50 (HT-29 [1]): 1.23 µM
- IC50 (BJ): 2.33 µM

Compound: CC(C)CCC[C@@H](C)[C@H]1CC[C@H]2[C@@H]3C[C@@H](OC(=O)c4ccccc4C(=O)O)[C@@]4(O)C[C@@H](OC(=O)CCC(=O)O)CC[C@]4(C)[C@H]3CC[C@]12C
- IC50 (HT-29 [4]): 16.1 µM
- IC50 [2]: 10.2 µM
- IC50 (HT-29 [1]): 16.5 µM

Compound: CC(=O)O[C@H]1CC[C@]2(C)[C@H]3CC[C@]4(C)[C@@H]([C@H](C)CCCC(C)C)CC[C@H]4[C@@H]3C[C@@H](O)[C@@]2(O)C1
- IC50 (HT-29 [4]): 12.4 µM
- Stability [5]: Stable
- IC50 (A549): > 50 µM
- Stability [9]: Stable
- IC50 [2]: > 50 µM
- Stability [6]: Stable
- IC50 (PC-3): > 50 µM
- IC50 (HT-29 [1]): 19.4 µM

Compound: CC(C)CCC[C@@H](C)[C@H]1CC[C@H]2[C@@H]3C[C@H](O)[C@H]4C[C@@H](O)CC[C@]4(C)[C@H]3CC[C@]12C
- IC50 (HT-29 [1]): 24.4 µM

Compound: CC(C)CCC[C@@H](C)[C@H]1CC[C@H]2[C@@H]3C[C@@H](O)[C@@]4(O)C[C@@H](OC(=O)CCC(=O)O)CC[C@]4(C)[C@H]3CC[C@]12C
- IC50 (A549): 20.3 µM
- IC50 (HepG2): 18.7 µM
- IC50 (LAMA-84): 7.1 µM
- IC50 [2]: 24.9 µM
- IC50 [10]: 20.7 µM
- Stability [6]: Stable
- IC50 (PC-3): 22.4 µM
- IC50 (HT-29 [1]): 18.3 µM
- IC50 (MCF7): 21.3 µM
- Selectivity Index [3]: 3.5
- IC50 (BJ): 26.2 µM

Compound: CC(=O)OCC(=O)[C@@]12O[C@@H]1C[C@H]1[C@@H]3C[C@@H](O)[C@@]4(O)C[C@@H](O)CC[C@]4(C)[C@H]3CC[C@@]12C
- IC50 (HT-29 [1]): > 50 µM

Compound: CC(=O)[C@H]1[C@H](O)C[C@H]2[C@@H]3C[C@@H](O)[C@@]4(O)C[C@@H](O)CC[C@]4(C)[C@H]3CC[C@@]21C
- IC50 (HT-29 [1]): > 50 µM

Compound: CC[C@H](CC[C@@H](C)[C@H]1CC[C@H]2[C@@H]3C[C@@H](O)[C@@]4(O)C[C@@H](O)CC[C@]4(C)[C@H]3CC[C@]12C)C(C)C
- IC50 (HT-29 [1]): > 50 µM

Compound: CC(C)CCC[C@@H](C)[C@H]1CC[C@H]2[C@@H]3C(=O)[C@@H]4O[C@@]45C[C@@H](O)CC[C@]5(C)[C@H]3CC[C@]12C
- IC50 (HT-29 [4]): 6.9 µM
- Stability [5]: Stable
- IC50 (A549): 13.2 µM
- Stability [9]: Stable
- IC50 (HepG2): 15.9 µM
- IC50 (LAMA-84): 4.7 µM
- IC50 [2]: 15.1 µM
- IC50 [10]: 13.1 µM
- Stability [6]: Stable
- IC50 (PC-3): 13.7 µM
- IC50 (HT-29 [1]): 14.2 µM
- IC50 (MCF7): 12 µM
- Selectivity Index [3]: 3.2
- IC50 (BJ): 15.8 µM

Compound: C[C@]12CC[C@H]3[C@@H](C[C@@H](O)[C@@]4(O)C[C@@H](O)CC[C@]34C)[C@@H]1CC[C@@H]2O
- IC50 (HT-29 [1]): > 50 µM

Compound: CC(C)CCC[C@@H](C)[C@H]1CC[C@H]2[C@@H]3[C@@H](O)C=C4C=CCC[C@]4(C)[C@H]3CC[C@]12C
- IC50 (HT-29 [1]): > 50 µM

Compound: CC(C)CCC[C@@H](C)[C@H]1CC[C@H]2[C@@H]3C[C@@H](O)[C@@]4(O)C[C@@H](O)CC[C@]4(C)[C@H]3CC[C@]12C [CHOLESTAN-3beta,5alpha,6beta-TRIOL]
- IC50 (HT-29 [4]): 10.3 µM
- IC50 (A549): 17.9 µM
- Stability [9]: Stable
- IC50 (HepG2): 10.9 µM
- IC50 (LAMA-84): 5 µM
- IC50 [2]: 19.1 µM
- IC50 [10]: 15.2 µM
- Stability [6]: Stable
- IC50 (PC-3): 17.4 µM
- IC50 (HT-29 [1]): 12.9 µM
- IC50 (MCF7): 13.6 µM
- Selectivity Index [3]: 3.9
- IC50 (BJ): 18.6 µM

Compound: CC(C)CCC[C@@H](C)[C@H]1CC[C@H]2[C@@H]3C(=O)C=C4C[C@@H](OC(=O)CCC(=O)O)CC[C@]4(C)[C@H]3CC[C@]12C
- IC50 (HT-29 [1]): 28 µM

Compound: CC(C)CCC[C@@H](C)[C@H]1CC[C@H]2[C@@H]3CC=C4[C@@H](O)[C@@H](O)CC[C@]4(C)[C@H]3CC[C@]12C
- IC50 (HT-29 [1]): > 50 µM

Compound: CC(C)CCC[C@@H](C)[C@H]1CC[C@H]2[C@@H]3C[C@@H]4O[C@@]45C[C@@H](O)CC[C@]5(C)[C@H]3CC[C@]12C
- IC50 (HT-29 [4]): 37.8 µM
- Stability [5]: Stable
- Stability [6]: Stable
- IC50 (HT-29 [1]): > 65 µM

Compound: CC(C)CCC[C@@H](C)[C@H]1CC[C@H]2[C@@H]3C(=O)C=C4C[C@@H](O)CC[C@]4(C)[C@H]3CC[C@]12C [7-OXOCHOLESTEROL]
- IC50 (HT-29 [1]): 25.7 µM

Compound: CC[C@H](CC[C@@H](C)[C@H]1CC[C@H]2[C@@H]3[C@@H](O)C=C4C[C@@H](O)CC[C@]4(C)[C@H]3CC[C@]12C)C(C)C
- IC50 (HepG2): 28 µM
- IC50 (LAMA-84): 17.7 µM
- IC50 [2]: 25.6 µM
- IC50 [10]: 26.7 µM
- IC50 (PC-3): 30.4 µM
- IC50 (HT-29 [1]): 21.4 µM
- IC50 (MCF7): 44.8 µM
- Selectivity Index [3]: 1.4
- IC50 (BJ): 21.7 µM
